What was measured:
[1] = tested on: Rattus norvegicus; assay: Percentage change of non-HDL cholesterol levels in obese female Zucker rats after 1 week of pre-treatment at a dose of 100 mg/kg/day; assay type: functional
Outline: (§1)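 Female Zucker fatty rats [Crl:(Zuc)-faBR], 10–12 weeks old (400–500 g), acclimated 7 days and fed rodent chow. Dosed once daily by oral gavage in 20% EtOH/80% PEG-200 (v/v), at 0.25% of body weight, for 2 weeks. Blood taken after a 6-h fast: orbital plexus before dosing and at day 7, cardiac puncture at day 14. Serum lipoprotein cholesterol measured by Superose 6 gel filtration with on-line cholesterol detection. Values are % change from pretreatment, mean ± SEM.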

[2] = tested on: Rattus norvegicus; assay: Percentage change of non-HDL cholesterol levels in obese female Zucker rats after 2 weeks of pre-treatment at a dose of 100 mg/kg/day; assay type: functional; outline: as §1
[3] = tested on: Rattus norvegicus; assay: Percentage change of HDL cholesterol levels in obese female Zucker rats after 1 week of pre-treatment at a dose of 100 mg/kg/day; assay type: functional
Outline: (§2)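 Obese female Zucker fatty rats were gavaged once daily with 30 or 100 mg/kg/day in 20% EtOH/80% PEG-200 for 2 weeks. Sera were collected after a 6 h fast, before dosing, at 1 week (orbital plexus) and at 2 weeks (cardiac puncture). HDL-C was total cholesterol multiplied by HDL area fraction from gel-filtration lipoprotein profiles. Reported as % change from pretreatment ± SEM.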

[4] = tested on: Rattus norvegicus; assay: Percentage change of triglycerides in obese female Zucker rats after 2 weeks of pre-treatment at a dose of 100 mg/kg/day; assay type: functional; outline: as §1
[5] = tested on: Rattus norvegicus; assay: Percentage change of triglycerides in obese female Zucker rats after 1 week of pre-treatment at a dose of 100 mg/kg/day; assay type: functional; outline: as §1
[6] = Concentration required for inhibition of lipid synthesis in primary cultures of rat hepatocytes; assay type: functional, cell-based; conditions: Hepatocyte
Outline: (§3)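 Primary hepatocytes from male Sprague-Dawley rats (Seglen isolation), plated at 1.5×10^5 cells/cm² on collagen in serum-containing DMEM, switched to serum-free medium after 4 h, grown overnight to monolayers. Cells incubated 4 h with 0.25 μCi [1-14C]acetate/well (1 Ci/mol final) plus 0, 1, 3, 10, 30, 100 or 300 μM compound. Lipids extracted into scintillant and counted; IC50 taken from lipid synthesis rates.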

[7] = tested on: Rattus norvegicus; assay: Percentage change of HDL cholesterol levels in obese female Zucker rats after 2 weeks of pre-treatment at a dose of 100 mg/kg/day; assay type: functional; outline: as §2
[8] = Concentration required for inhibition of lipid synthesis in primary cultures of rat hepatocytes; value ranges from 3-10 uM; assay type: functional, cell-based; conditions: Hepatocyte; outline: as §3
[9] = tested on: Rattus norvegicus; assay: Percentage change of HDL cholesterol levels in obese female Zucker rats after 2 weeks of pre-treatment at a dose of 30 mg/kg/day; assay type: functional; outline: as §2
[10] = Concentration required for inhibition of lipid synthesis in primary cultures of rat hepatocytes; value ranges from 100-300 uM; assay type: functional, cell-based; conditions: Hepatocyte; outline: as §3
[11] = tested on: Rattus norvegicus; assay: Percentage change of non-HDL cholesterol levels in obese female Zucker rats after 1 week of pre-treatment at a dose of 30 mg/kg/day; assay type: functional; outline: as §1
[12] = tested on: Rattus norvegicus; assay: Percentage change of HDL cholesterol levels in obese female Zucker rats after 1 week of pre-treatment at a dose of 30 mg/kg/day; assay type: functional; outline: as §2
[13] = tested on: Rattus norvegicus; assay: Percentage change of triglycerides in obese female Zucker rats after 2 weeks of pre-treatment at a dose of 30 mg/kg/day; assay type: functional; outline: as §1
[14] = tested on: Rattus norvegicus; assay: Percentage change of non-HDL cholesterol levels in obese female Zucker rats after 2 weeks of pre-treatment at a dose of 30 mg/kg/day; assay type: functional; outline: as §1
[15] = tested on: Rattus norvegicus; assay: Percentage change of triglycerides in obese female Zucker rats after 1 week of pre-treatment at a dose of 30 mg/kg/day; assay type: functional; outline: as §1
[16] = tested on: Rattus norvegicus; assay: Percentage change of non-HDL cholesterol levels in obese female Zucker rats after 1 week of treatment at a dose of 100 mg/kg/day; assay type: functional; conditions: in the assay text read “30 mg/kg/day” for “100 mg/kg/day”; outline: as §1
[17] = Concentration required for inhibition of lipid synthesis in primary cultures of rat hepatocytes at 300 uM; not active; assay type: functional; conditions: Hepatocyte; outline: as §3
[18] = tested on: Rattus norvegicus; assay: Percentage change of HDL cholesterol levels in obese female Zucker rats after 2 weeks of pre-treatment at a dose of 59 mg/kg/day; assay type: functional
[19] = tested on: Rattus norvegicus; assay: Percentage change of HDL cholesterol levels in obese female Zucker rats after 1 week of pre-treatment at a dose of […]; assay type: functional
[20] = tested on: Rattus norvegicus; assay: Percentage change of triglycerides in obese female Zucker rats after 1 week of pre-treatment at a dose of 59 mg/kg/day; assay type: functional; outline: as §1
[21] = tested on: Rattus norvegicus; assay: Percentage change of non-HDL cholesterol levels in obese female Zucker rats after 2 weeks of pre-treatment at a dose of 59 mg/kg/day; assay type: functional; outline: as §1
[22] = tested on: Rattus norvegicus; assay: Percentage change of non-HDL cholesterol levels in obese female Zucker rats after 1 week of pre-treatment at a dose of 59 mg/kg/day; assay type: functional; outline: as §1
[23] = tested on: Rattus norvegicus; assay: Percentage change of triglycerides in obese female Zucker rats after 2 weeks of pre-treatment at a dose of 59 mg/kg/day; assay type: functional; outline: as §1

`CC(C)(CO)CCCCCC(=O)CCCCCC(C)(C)CO` gave a Change [1] of -91%, a Change [2] of -88% and a Change [3] of 77%. The Change [4] was -92%, the Change [5] was -92% and the IC50 [6] was 3 µM.

`CC(C)(CO)CCCCC(=O)CCCC(C)(C)CO` showed a Change [1] of -26%, a Change [2] of 4% and a Change [7] of 48%. The Change [3] was 47%, the Change [4] was -12% and the IC50 [8] was under 10 µM. The Change [5] was -40%.

Work on `CC(C)(CCCCCC(=O)CCCCC(C)(C)C(=O)O)C(=O)O` yielded a Change [1] of -30%, a Change [2] of -51% and a Change [7] of 72%. It also gave a Change [3] of 240%, a Change [4] of -62% and a Change [5] of -65%. For the same compound, the IC50 [6] was 3 µM.

With `CC(C)OC(=O)C(C)(C)Oc1ccc(C(=O)c2ccc(Cl)cc2)cc1` [FENOFIBRATE] the Change [1] was 19.8%, the Change [2] was 11.6% and the Change [7] was -14%. It also gave a Change [3] of -41%, a Change [4] of -8% and a Change [5] of 6%.

`Cc1ccc(C(C)(CCCCC(=O)CCCCC(C)(C(=O)O)c2ccc(C)cc2)C(=O)O)cc1` (stereo unspecified) gave a Change [9] of 10%, an IC50 [10] of under 300 µM and a Change [11] of 0%. For the same compound, the Change [12] was 0%, the Change [13] was 12% and the Change [14] was 47%. For the same compound, the Change [15] was -11%.

`CC(C)(CO)Cc1cccc(C(=O)c2cccc(CC(C)(C)CO)c2)c1` showed a Change [1] of -14%, a Change [2] of -5% and a Change [7] of -11%. The Change [3] was 1%, the Change [4] was -8% and the Change [5] was -29%. It also gave an IC50 [6] of 52 µM.

Compound `CC(C)(CO)CCCC(=O)CCCC(C)(C)CO` has a Change [1] of -22%, a Change [2] of 28% and a Change [7] of 2%. It also gave a Change [3] of 24%, a Change [4] of 10% and a Change [5] of -31%. For the same compound, the IC50 [6] was 27 µM.

In the case of `CCCCCCCCCCCCCCSCC(=O)O` [TETRADECYLTHIOACETIC ACID], the IC50 [6] is reported as 43 µM.

`CC(C)(CO)CCCCCC(=O)CCCCC(C)(C)CO` showed a Change [1] of -70%, a Change [2] of -78% and a Change [7] of 78%. It also gave a Change [3] of 78%, a Change [4] of -87% and a Change [5] of -85%. For the same compound, the IC50 [6] was 2 µM.

`CC(C)(CO)CCCCCCC(=O)CCCCCCC(C)(C)CO` showed an IC50 [6] of 2 µM and a Change [16] of -50%.

For `CC(C)Cc1ccc(C(C)(CO)CCCCC(=O)CCCCC(C)(CO)c2ccc(CC(C)C)cc2)cc1` (stereo unspecified), the Change [1] was 27%, the Change [2] was 34% and the Change [7] was 6%. The inhibition at 300 µM [17] was under 50%, the Change [3] was -5% and the Change [4] was -15%. The Change [5] was -10%.

Compound `CC(C)(CCCCCCC(=O)CCCCCCC(C)(C)C(=O)O)C(=O)O` has an IC50 [6] of 9 µM.

`CC(CO)(CCCCCC(=O)CCCCCC(C)(CO)c1ccccc1)c1ccccc1` (stereo unspecified) showed a Change [1] of 29%, a Change [2] of 9% and a Change [7] of 10%. For the same compound, the Change [3] was 2%, the Change [4] was 1% and the Change [5] was 24%. The IC50 [6] was 93 µM.

`CC(C)(Cc1cccc(C(=O)c2cccc(CC(C)(C)C(=O)O)c2)c1)C(=O)O` gave a Change [18] of 7%, a Change [19] of 2% and a Change [20] of -24%. For the same compound, the Change [21] was 34%, the Change [22] was -43% and the Change [23] was 7%.

With `CC(CCCC(=O)CCCC(C)(C(=O)O)c1ccccc1)(C(=O)O)c1ccccc1` (stereo unspecified) the Change [1] was 36%, the Change [2] was 65% and the Change [7] was 12%. It also gave an inhibition at 300 µM [17] of under 50%, a Change [3] of -4% and a Change [4] of 27%. For the same compound, the Change [5] was 10%.

With `CC(CCCCC(=O)CCCCC(C)(C(=O)O)c1ccccc1)(C(=O)O)c1ccccc1` (stereo unspecified) the Change [1] was 36%, the Change [2] was 79% and the Change [7] was 45%. For the same compound, the inhibition at 300 µM [17] was under 50%, the Change [3] was 43% and the Change [4] was -8%. For the same compound, the Change [5] was -36%.

Work on `CC(CO)(CCCCC(=O)CCCCC(C)(CO)c1ccccc1)c1ccccc1` (stereo unspecified) yielded a Change [9] of -27%, an IC50 [10] of under 300 µM and a Change [11] of -30%. The Change [12] was 0%, the Change [13] was 21% and the Change [14] was 31%. The Change [15] was -25%.

For `CC(C)(CCCCCCCC(=O)CCCCCCCC(C)(C)C(=O)O)C(=O)O`, the Change [1] was -81%, the Change [2] was -45% and the Change [7] was 86%. For the same compound, the Change [3] was 44%, the Change [4] was -63% and the Change [5] was -85%. For the same compound, the IC50 [6] was 5 µM.

With `CC(CO)(CCCC(=O)CCCC(C)(CO)c1ccccc1)c1ccccc1` (stereo unspecified) the Change [1] was -18%, the IC50 [10] was under 300 µM and the Change [2] was -32%. For the same compound, the Change [7] was -11%, the Change [3] was -14% and the Change [4] was -17%. For the same compound, the Change [5] was -20%.

With `CC(C)(CO)CCCCC(=O)CCCCC(C)(CO)c1ccccc1` (stereo unspecified) the Change [9] was -5%, the Change [11] was 17% and the Change [12] was -18%. The Change [13] was -8%, the IC50 [6] was 1 µM and the Change [14] was -8%. For the same compound, the Change [15] was 18%.

In the case of `Cc1ccc(C(C)(CO)CCCCC(=O)CCCCC(C)(CO)c2ccc(C)cc2)cc1` (stereo unspecified), the Change [9] is reported as -2%, the IC50 [10] is reported as under 300 µM and the Change [11] is reported as 61%. For the same compound, the Change [12] was -3%, the Change [13] was 0% and the Change [14] was 46%. For the same compound, the Change [15] was 15%.

`CC(C)(CCCCC(=O)CCCC(C)(C)C(=O)O)C(=O)O` gave a Change [9] of 4%, a Change [11] of -17% and a Change [12] of 7%. It also gave a Change [13] of 23%, an IC50 [6] of 8 µM and a Change [14] of 93%. For the same compound, the Change [15] was -2%.

With `CC(C)Cc1ccc(C(C)(CCCCC(=O)CCCCC(C)(C(=O)O)c2ccc(CC(C)C)cc2)C(=O)O)cc1` (stereo unspecified) the Change [1] was -40%, the IC50 [10] was under 300 µM and the Change [2] was -44%. It also gave a Change [7] of 62%, a Change [3] of 11% and a Change [4] of -66%. It also gave a Change [5] of -63%.
